ChEMBL document CHEMBL5316295, “Systematic Design of Adenosine Analogs as Inhibitors of a Clostridioides difficile-Specific DNA Adenine Methyltransferase Required for Normal Sporulation and Persistence” (J Med Chem, 2023)
Active and inactive are the calls of the source. The calls are words filed in the database; no cut-off is given here.

What was measured:
[1] = molecular target: DNMT3A-DNMT3L (Mus musculus) (UniProt O88508+Q9CWR8); experiment: Inhibition of mouse DNMT3A/DNMT3L using 5'-G CATGCGTTCTAATTAGAAUGCATG-3' and 3'-GTA CGS AAG ATT AAT CTT GCG TAC G-5' as substrate and SAM as cosubstrate at 10 uM incubated for 1 hr; type: protein-complex assay
Method in brief: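 Dnmt3a-3L (0.5 μM) with 5 μM dsDNA, 25 μM SAM and 10 μM inhibitor in 20 mM Tris pH 7.5, 40 mM NaCl, 4 mM DTT, 20% glycerol, run 1 h at 37 °C.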

Caulobacter vibrioides = experiment: Inhibition of Caulobacter vibrioides CcrM using 5'-CGA TTC AAA AAG TCC CAA G-3' and 3'-GCT AAG TTT TTC AGG GTT C-5' as substrate and SAM as cosubstrate at 10 uM incubated for 5 mins
Method in brief: (§1)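 Conditions were enzyme 0.1 μM, DNA 5 μM, SAM 30 μM, inhibitor 10 μM, at ~22 °C in 50 mM Tris–HCl pH 7.5, 100 mM NaCl, 1 mM DTT, 0.25% DMSO, run 5 min. Substrate and SAM levels were above K_M.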

[2] = molecular target: Protein arginine N-methyltransferase 1 (Homo sapiens) (UniProt Q99873); experiment: Inhibition of PRMT1 (unknown origin) using histone H4 as substrate and 3H-SAM as cosubstrate at 10 uM pretreated with compound for 20 mins in presence of histone H4 followed by cosubstrate addition and measured after 1 hr; details: time 80.0 min
Method in brief: (§2)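 Enzymes (DOT1L 1 nM; EZH2, G9a, PRMT1 5 nM) mixed with substrate (0.05 mg/mL oligonucleosomes for DOT1L; 0.05 mg/mL core histone for EZH2; 5 μM H3 1–21 peptide for G9a; 5 μM H4 for PRMT1). Compound (10 μM) added for 20 min at room temperature, then 1 μM ³H-SAM for 1 h at 30 °C; filter-paper read-out. Triplicates, mean ± SD.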

[3] = molecular target: Histone-lysine N-methyltransferase EZH2 (Homo sapiens) (UniProt Q15910); experiment: Inhibition of EZH2 (unknown origin) using chicken core histone as substrate and 3H-SAM as cosubstrate at 10 uM pretreated with compound for 20 mins in presence of chicken core histone followed by cosubstrate addition and measured after 1 hr; details: time 80.0 min; method in brief: as §2
[4] = molecular target: T1, DNA adenine methylase (Escherichia coli K-12) (UniProt P0AEE8); experiment: Inhibition of Escherichia coli Dam using 5'-CCG CGG ATC CTG CT-3' and 3'-GGC GCC TAG GAC GA-5' as substrate and SAM as cosubstrate at 10 uM incubated for 5 mins; method in brief: as §1
T1 sequence (whole entry): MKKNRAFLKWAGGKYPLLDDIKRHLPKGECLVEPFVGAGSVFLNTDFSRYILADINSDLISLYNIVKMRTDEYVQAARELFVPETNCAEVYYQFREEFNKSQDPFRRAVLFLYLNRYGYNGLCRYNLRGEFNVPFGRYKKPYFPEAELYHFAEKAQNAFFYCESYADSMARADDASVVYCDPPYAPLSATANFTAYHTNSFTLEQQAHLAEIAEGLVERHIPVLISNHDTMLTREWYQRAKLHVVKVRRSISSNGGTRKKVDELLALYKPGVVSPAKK

[5] = molecular target: mRNA (2'-O-methyladenosine-N(6)-)-methyltransferase (Homo sapiens) (UniProt Q9H4Z3); experiment: Inhibition of human PCIF1 using m7GpppAmG as substrate and SAM as cosubstrate at 10 uM incubated for 15 mins
Method in brief: (§3)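 Enzyme 0.1 μM with 5 μM RNA, 30 μM SAM and 10 μM inhibitor at ~22 °C in 50 mM Tris–HCl pH 7.5, 100 mM NaCl, 1 mM DTT, 0.25% DMSO. PCIF1 run 15 min with capped RNA; MettL5-Trm112 run 1 h with ssRNA.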

[6] = molecular target: DNA (cytosine-5)-methyltransferase 1 (Homo sapiens) (UniProt P26358); experiment: Inhibition of human DNMT1 (351 to 1600 residues) using 5'-CCT GCG GAG GCT MGT CAT GA-3' and 3'-GGACGCCTCCGAGCAGTACT-5' as substrate and SAM as cosubstrate at 10 uM incubated for 1 hr
Method in brief: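 DNMT1 (0.1 μM) with 1 μM hemimethylated dsDNA, 5.5 μM SAM and 10 μM inhibitor in 50 mM Tris pH 7.5, 1 mM EDTA, run 1 h at 37 °C.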

[7] = molecular target: Histone-lysine N-methyltransferase, H3 lysine-79 specific (Homo sapiens) (UniProt Q8TEK3); experiment: Inhibition of human DOT1L using oligonucleosome as substrate and 3H-SAM as cosubstrate at 10 uM pretreated with compound for 20 mins in presence of oligonucleosome followed by cosubstrate addition and measured after 1 hr; details: time 80.0 min; method in brief: as §2
[8] = molecular target: METTL5-TRM112 (Homo sapiens) (UniProt Q9UI30+Q9NRN9); experiment: Inhibition of human METTL5/TRM112 using 5'-UCG UAA CAA GGU UU-3' as substrate and SAM as cosubstrate at 10 uM incubated for 1 hr; type: protein-complex assay; method in brief: as §3
[9] = Binding affinity to Clostridioides difficile-specific DNA adenine methyltransferase by MicroCal PEAQ-ITC instrument analysis
[10] = molecular target: METTL3/METTL14 (Homo sapiens) (UniProt Q86U44+Q9HCE5); experiment: Inhibition of human METTL3/METTL14 using 5'-AAC AGA AUG GGA CUG UUC-3' as substrate and SAM as cosubstrate at 10 uM incubated for 15 mins; type: protein-complex assay
Method in brief: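 Under CamA conditions (100 mM NaCl) the assay ran 15 min with 10 μM inhibitor. An alternative condition used 0.1 μM enzyme, 10 μM ssRNA, 20 μM SAM in 50 mM HEPES pH 7.5, 5 mM NaCl, 1 mM DTT, 0.25% DMSO for 10 min.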

[11] = Inhibition of Clostridioides difficile-specific DNA adenine methyltransferase mediated methylation using 5'-CGA TTC AAA AAG TCC CAA G-3' and 3'-GCT AAG TTT TTC AGG GTT C-5' as substrate and SAM as cosubstrate preincubated for 5 mins followed by substrate and cosubstrate addition and measured after 3 mins by MTase glo assay

Sequence of DNA (cytosine-5)-methyltransferase 1 (Homo sapiens) (P26358 whole entry, the tested form may be a part): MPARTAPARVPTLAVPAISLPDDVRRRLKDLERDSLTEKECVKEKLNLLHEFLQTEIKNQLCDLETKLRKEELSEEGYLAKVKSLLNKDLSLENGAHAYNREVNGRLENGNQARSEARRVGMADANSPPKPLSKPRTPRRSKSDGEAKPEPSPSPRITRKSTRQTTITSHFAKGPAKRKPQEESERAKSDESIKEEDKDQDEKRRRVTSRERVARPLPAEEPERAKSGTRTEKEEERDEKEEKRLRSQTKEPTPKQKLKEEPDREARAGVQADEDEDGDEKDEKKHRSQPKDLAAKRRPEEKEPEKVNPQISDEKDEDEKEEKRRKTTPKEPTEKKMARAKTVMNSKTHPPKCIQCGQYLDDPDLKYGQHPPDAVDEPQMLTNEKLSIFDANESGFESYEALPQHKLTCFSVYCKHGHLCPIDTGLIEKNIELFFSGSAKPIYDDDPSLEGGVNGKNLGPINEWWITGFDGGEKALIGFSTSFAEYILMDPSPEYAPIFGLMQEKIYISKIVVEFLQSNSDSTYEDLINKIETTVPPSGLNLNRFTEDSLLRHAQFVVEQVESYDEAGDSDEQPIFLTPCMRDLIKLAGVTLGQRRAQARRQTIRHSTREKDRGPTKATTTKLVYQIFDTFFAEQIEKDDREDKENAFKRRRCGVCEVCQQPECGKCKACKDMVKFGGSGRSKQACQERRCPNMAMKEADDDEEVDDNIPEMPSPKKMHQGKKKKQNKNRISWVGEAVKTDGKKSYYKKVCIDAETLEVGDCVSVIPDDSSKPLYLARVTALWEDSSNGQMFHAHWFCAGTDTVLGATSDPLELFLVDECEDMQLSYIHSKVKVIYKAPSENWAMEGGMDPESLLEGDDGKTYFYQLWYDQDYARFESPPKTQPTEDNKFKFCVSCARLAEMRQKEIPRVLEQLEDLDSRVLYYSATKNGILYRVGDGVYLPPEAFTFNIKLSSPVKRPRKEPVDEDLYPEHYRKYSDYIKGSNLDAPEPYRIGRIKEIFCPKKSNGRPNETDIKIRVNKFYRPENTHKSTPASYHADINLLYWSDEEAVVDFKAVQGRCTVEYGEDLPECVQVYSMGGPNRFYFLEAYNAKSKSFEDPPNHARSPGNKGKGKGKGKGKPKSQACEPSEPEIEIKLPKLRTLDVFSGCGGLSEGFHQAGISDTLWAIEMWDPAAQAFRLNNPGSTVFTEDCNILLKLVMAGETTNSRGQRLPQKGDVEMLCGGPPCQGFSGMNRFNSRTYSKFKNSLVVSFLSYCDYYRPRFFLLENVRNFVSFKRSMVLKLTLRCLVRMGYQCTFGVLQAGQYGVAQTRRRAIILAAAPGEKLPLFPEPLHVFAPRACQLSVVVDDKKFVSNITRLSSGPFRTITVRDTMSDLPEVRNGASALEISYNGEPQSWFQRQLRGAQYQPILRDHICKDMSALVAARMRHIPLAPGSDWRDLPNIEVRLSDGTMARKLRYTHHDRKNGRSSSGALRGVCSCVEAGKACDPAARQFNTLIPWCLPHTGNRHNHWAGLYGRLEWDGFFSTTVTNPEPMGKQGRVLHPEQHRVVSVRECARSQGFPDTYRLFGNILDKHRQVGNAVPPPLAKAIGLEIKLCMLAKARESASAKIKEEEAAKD
Sequence of mRNA (2'-O-methyladenosine-N(6)-)-methyltransferase (Homo sapiens) (Q9H4Z3 whole entry): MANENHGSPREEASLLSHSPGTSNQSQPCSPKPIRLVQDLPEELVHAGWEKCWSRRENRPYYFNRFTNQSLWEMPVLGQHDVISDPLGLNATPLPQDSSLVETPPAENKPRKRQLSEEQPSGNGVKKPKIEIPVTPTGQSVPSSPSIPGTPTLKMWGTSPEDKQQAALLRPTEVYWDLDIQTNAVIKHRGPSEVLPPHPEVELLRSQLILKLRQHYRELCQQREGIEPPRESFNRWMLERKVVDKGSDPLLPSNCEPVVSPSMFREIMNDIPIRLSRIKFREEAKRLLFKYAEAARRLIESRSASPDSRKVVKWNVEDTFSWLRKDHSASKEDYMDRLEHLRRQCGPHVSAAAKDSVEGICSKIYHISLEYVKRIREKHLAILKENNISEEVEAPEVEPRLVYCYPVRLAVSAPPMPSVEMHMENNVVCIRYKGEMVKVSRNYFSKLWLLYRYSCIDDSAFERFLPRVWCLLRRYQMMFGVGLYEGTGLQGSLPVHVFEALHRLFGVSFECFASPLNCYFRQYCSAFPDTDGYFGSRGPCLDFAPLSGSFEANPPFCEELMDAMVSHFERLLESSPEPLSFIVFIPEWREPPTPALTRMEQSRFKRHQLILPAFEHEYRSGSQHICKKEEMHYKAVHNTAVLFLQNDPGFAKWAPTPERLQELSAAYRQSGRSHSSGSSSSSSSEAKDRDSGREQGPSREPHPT
Sequence of Histone-lysine N-methyltransferase EZH2 (Homo sapiens) (Q15910 whole entry, looked up): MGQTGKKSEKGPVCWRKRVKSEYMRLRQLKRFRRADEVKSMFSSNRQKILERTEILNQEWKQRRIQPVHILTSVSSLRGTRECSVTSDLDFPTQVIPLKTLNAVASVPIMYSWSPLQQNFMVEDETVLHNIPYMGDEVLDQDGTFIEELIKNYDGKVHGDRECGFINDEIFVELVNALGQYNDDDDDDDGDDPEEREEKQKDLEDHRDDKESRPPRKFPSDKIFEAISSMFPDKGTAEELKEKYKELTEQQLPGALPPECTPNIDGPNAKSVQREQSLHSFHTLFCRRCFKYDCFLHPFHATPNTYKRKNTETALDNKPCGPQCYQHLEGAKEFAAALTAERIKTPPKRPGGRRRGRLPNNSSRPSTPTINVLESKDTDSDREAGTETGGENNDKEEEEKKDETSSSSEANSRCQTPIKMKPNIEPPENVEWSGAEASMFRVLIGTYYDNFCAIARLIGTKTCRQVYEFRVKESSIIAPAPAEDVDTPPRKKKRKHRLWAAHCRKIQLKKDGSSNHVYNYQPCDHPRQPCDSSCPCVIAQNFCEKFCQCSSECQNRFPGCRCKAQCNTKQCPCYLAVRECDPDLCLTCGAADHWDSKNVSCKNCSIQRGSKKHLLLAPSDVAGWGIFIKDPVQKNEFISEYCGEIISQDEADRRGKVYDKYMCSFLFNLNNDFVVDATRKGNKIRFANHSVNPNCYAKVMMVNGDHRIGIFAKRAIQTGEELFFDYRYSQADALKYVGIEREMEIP
Sequence of Histone-lysine N-methyltransferase, H3 lysine-79 specific (Homo sapiens) (Q8TEK3 whole entry, looked up): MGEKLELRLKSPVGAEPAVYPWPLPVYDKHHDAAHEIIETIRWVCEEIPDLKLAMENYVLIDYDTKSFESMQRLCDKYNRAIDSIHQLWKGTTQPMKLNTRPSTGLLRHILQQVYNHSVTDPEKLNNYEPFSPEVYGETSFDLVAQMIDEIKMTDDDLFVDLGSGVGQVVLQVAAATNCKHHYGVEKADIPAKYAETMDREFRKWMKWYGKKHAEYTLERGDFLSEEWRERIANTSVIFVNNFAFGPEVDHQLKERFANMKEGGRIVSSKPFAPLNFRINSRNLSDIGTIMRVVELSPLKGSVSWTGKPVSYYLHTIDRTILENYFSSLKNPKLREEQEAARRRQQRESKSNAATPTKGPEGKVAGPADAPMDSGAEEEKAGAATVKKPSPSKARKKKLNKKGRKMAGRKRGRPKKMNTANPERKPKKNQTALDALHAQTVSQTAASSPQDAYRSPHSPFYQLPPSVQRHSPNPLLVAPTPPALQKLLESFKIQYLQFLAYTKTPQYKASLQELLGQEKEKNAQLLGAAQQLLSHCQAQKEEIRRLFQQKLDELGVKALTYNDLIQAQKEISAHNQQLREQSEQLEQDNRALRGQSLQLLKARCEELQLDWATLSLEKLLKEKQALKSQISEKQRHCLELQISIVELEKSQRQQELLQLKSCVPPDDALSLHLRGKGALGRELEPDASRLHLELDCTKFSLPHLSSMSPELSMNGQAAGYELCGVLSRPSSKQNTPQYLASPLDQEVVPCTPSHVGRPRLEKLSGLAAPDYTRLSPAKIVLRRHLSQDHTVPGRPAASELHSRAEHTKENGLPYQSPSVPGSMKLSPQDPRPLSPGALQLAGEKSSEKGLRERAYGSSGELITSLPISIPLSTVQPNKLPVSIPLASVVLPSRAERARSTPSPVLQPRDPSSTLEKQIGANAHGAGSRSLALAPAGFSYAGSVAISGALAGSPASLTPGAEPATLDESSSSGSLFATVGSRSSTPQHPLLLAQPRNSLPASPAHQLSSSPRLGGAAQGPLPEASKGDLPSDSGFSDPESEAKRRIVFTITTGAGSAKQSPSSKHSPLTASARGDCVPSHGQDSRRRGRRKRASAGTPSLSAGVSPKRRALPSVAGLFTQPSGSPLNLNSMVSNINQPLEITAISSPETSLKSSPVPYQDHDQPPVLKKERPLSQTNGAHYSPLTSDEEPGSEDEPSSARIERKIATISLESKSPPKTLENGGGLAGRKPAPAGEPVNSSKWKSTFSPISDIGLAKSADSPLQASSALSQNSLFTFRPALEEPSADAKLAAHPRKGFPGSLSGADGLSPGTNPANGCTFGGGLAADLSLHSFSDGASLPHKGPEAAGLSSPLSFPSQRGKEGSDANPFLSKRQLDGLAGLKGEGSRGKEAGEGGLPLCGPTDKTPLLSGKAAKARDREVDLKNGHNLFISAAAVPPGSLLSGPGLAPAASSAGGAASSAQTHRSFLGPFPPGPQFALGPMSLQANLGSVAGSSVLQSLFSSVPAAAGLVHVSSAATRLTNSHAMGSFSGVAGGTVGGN
Sequence of Protein arginine N-methyltransferase 1 (Homo sapiens) (Q99873 whole entry, looked up): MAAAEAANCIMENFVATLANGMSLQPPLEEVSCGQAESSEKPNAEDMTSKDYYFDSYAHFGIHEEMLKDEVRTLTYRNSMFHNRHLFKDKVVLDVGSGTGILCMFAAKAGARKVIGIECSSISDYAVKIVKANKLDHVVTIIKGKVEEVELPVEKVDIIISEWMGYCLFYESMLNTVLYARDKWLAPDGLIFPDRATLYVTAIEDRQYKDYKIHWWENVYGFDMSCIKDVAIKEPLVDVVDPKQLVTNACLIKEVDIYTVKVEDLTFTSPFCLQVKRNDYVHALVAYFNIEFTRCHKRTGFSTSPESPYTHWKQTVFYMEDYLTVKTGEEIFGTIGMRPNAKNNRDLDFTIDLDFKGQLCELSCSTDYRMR

SMILES | inhibition [1] | inhibition (Caulobacter vibrioides) | inhibition [2] | inhibition [3] | inhibition [4] | inhibition [5] | inhibition [6] | inhibition [7] | inhibition [8] | Kd [9] | inhibition [10] | IC50 [11]
OC[C@H]1O[C@@H](n2cnc3c(NCCCc4ccc(O)cc4)ncnc32)[C@H](O)[C@@H]1O | inactive | inactive | inactive | inactive | inactive | inactive | inactive | inactive | inactive | 230 nM | inactive | 510 nM
CC(C)(C)OC(=O)N1CCC(CCNc2ncnc3c2ncn3[C@@H]2O[C@H](CO)[C@@H](O)[C@H]2O)CC1 | inactive | inactive | inactive | inactive | inactive | inactive | inactive | inactive | inactive | 140 nM | inactive | 710 nM
CC(C)(C)OC(=O)N1CCC(CCCNc2ncnc3c2ncn3[C@@H]2O[C@H](CO)[C@@H](O)[C@H]2O)CC1 | inactive | inactive | inactive | inactive | inactive | inactive | inactive | inactive | inactive | 140 nM | inactive | 390 nM
